Assay outcomes deposited in PubChem BioAssay by several laboratories.
This is a sample that favours compounds with a hit; in the whole collection about 2% have one here.
PvdQ acylase: P. aeruginosa PvdQ acylase inhibitors, primary screen, biochemical, fluorescence, plate reader and imaging, single point; inhibition, % at 10 µM; AID 488965, 2010; PvdQ acylase [Pseudomonas aeruginosa LESB58]; purified PvdQ acylase; 340,000 compounds, 0.063% hits; in the data active = inhibition above about 30%, passing the limit was not always enough;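 also: 0% = vehicle neutral wells and 100% = reference inhibitor wells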
VIM-2 inh: VIM-2 metallo-beta-lactamase inhibitors, primary screen, biochemical, epi-absorbance readout, Pseudomonas aeruginosa enzyme. purified VIM-2, nitrocefin hydrolysis, epi-absorbance fluorescence. 290,000 compounds, 0.89% hits. inhibition, % at 5.6 µM;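 active = inhibition above the mean of all tested compounds plus 3 SD, cutoff set per screening run, cut at about 7.5% in these data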;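 also: red hydrolysis product quenches plate fluorescence so inhibitors raise well fluorescence; 0% = enzyme with DMSO and 100% = DMSO without enzyme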
PLC-gamma1 inh: PLC-gamma1 enzyme inhibitors, primary screen, biochemical, fluorescence, purified enzyme; fluorogenic substrate; 370,000 compounds, 0.84% hits; inhibition, % at 12.2 µM; 1-phosphatidylinositol 4,5-bisphosphate phosphodiesterase gamma-1 (Homo sapiens), P19174; in the data active = inhibition above about 9.5%
IMP-1 inh: IMP-1 metallo-beta-lactamase inhibitors, primary screen, biochemical, epi-absorbance readout, Pseudomonas aeruginosa enzyme | metallo-beta-lactamase IMP-1 (Pseudomonas aeruginosa) | purified IMP-1, nitrocefin hydrolysis, epi-absorbance fluorescence | inhibition, % at 5.6 µM | 290,000 compounds, 0.45% hits;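 active = inhibition above the mean plus 3 SD of all compounds in the same screening run, cut at about 4.5% in these data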;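 also: 0% = IMP-1 with DMSO and 100% = DMSO wells lacking enzyme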
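System – purified recombinant IMP-1 beta-lactamase · Input – IMP-1 dispensed at 0.2 nM · Timing – 15 min preincubation plus 25 min reaction at 25 °C · Signal – Epi-absorbance fluorescence, 480 nm excitation, 530 nm emission · Measure – percent IMP-1 inhibition derived from blank-referenced optical density · Controls – Enzyme-plus-DMSO low control, enzyme-free DMSO high control · Replication – singlicate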
PLC-beta3 inh: human PLC-beta3 inhibitors, primary screen, biochemical, fluorescence. 1-phosphatidylinositol 4,5-bisphosphate phosphodiesterase beta-3 (Homo sapiens), Q01970. Purified PLC-beta3, fluorogenic substrate. inhibition, % at 12.2 µM. 370,000 compounds, 0.18% hits; in the data active = inhibition above about 11%;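 also: 0% = median of compound wells on plate and 100% = full blocker control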
Numbers without * were called inactive; i = inactive; x = no result shown.

SMILES	PvdQ acylase	VIM-2 inh	PLC-gamma1 inh	IMP-1 inh	PLC-beta3 inh
COc1ccc(NC(=O)Cn2nnc(C(=O)Nc3ccc(F)c(Cl)c3)c2N)cc1	-28	1	-1	8.1*	-10
Cc1ccc(NC(=O)N(Cc2cc3cc(C)cc(C)c3[nH]c2=O)CC2COCCO2)cc1 (centres undefined)	-9	1	4	1	2
N/C(=N\N=C\c1ccc(O)cc1)c1nonc1N	-10	1	11*	-2	9
CCN(CC)c1ccc2c(c1)OC(N)=C(C#N)C2c1cccnc1 (centres undefined)	-8	6	-38	9.6*	-44
COc1ccccc1C(=O)NNC(=O)c1ccccc1F	-2	-2	-1	8.6*	1
COCC#Cc1ccc(CC[C@H]2O[C@H]3CC[C@@H](CO)O[C@H]3C[C@H]2n2cc(C3CC3)nn2)cc1	x	x	0	x	4
C=CCOC(=O)c1ccc(-n2cnc(C)n2)nc1	71*	2	2	-2	3
O=S(=O)(Nc1ccc(F)cc1)N1CCCCCC1	3	-5	-1	-2	6
COc1ccc2nc3cc(Cl)ccc3c(Nc3cc(C(C)C)c(O)cc3C)c2c1	-16	-2	-66	-1	-106
Cc1c(NC(=O)C2CCCN(S(=O)(=O)c3cccc4ccccc34)C2)c(=O)n(-c2ccccc2)n1C (centres undefined)	x	x	1	x	0
CC(=O)c1ccc(Nc2cc(C)nc3ccc(C)cc23)cc1	-7	8.4*	-28	-1	-41
COc1cccc2c1C(=O)c1ccc3ccccc3c1C2=O	-11	1	x	13*	x
CCCCCCCCN1C(=O)[C@@H](CC(=O)NCc2cccc(C(F)(F)F)c2)C[C@@]2(C(=O)OC)C1=C[C@H](C(C)C)O[C@@H]2C1CC1	x	x	-1	x	-2
CSc1sc(-c2ccnc(SCC(=O)C(C)(C)C)n2)c2c1C(=O)CC(C)(C)C2	-3	4	-8	14*	-22
CCOC(=O)[C@@H](CCc1ccccc1)N[C@@H](C)C(=O)N1CCC[C@H]1C(=O)O	x	x	-2	x	2
Cc1c2c(n3c(nc4ccccc43)c1C#N)N(CCN(C)C)CC2	-36	11*	i	-4	i
C[C@H]1[C@@H](C(=O)N2CCCC2)Cc2nc3ccccc3nc2C[C@@H]1c1ccccc1	x	x	-3	x	-4
NS(=O)(=O)c1ccc(S(=O)(=O)N(Cc2ccccc2F)CC2CCCO2)cc1 (centres undefined)	-13	-1	3	5.0*	2
CC1=CC(C)(C)N(C(=O)CNC2CCCC2)c2cc(C)ccc21	-5	-5	2	34*	3
CSc1nc(SCCN(C)C)c2c3c(sc2n1)COC(C)(C)C3	-11	8.9*	1	-2	-7
NS(=O)(=O)c1ccc(CCNC(=O)CCS(=O)(=O)c2ccc(Br)cc2)cc1	-13	-1	-2	7.8*	0
CC(C)(C)S(=O)(=O)N1Cc2cc(CO)ccc2[C@@H]1CCO	x	x	-5	x	-8
NCCc1nnc(SCC(=O)Nc2ccc(Br)cc2)o1	-21	-1	-1	-2	-2
COc1ccc2sc(N3C(=O)CC(Cc4cccc(C)c4)C3=O)nc2c1 (centres undefined)	7	-1	0	-1	-3
O=C(C1CC1)N1CCc2cc(S(=O)(=O)NCCCN3CCCCC3)ccc21	-11	6	0	0	2
SMILES	PvdQ acylase	VIM-2 inh	PLC-gamma1 inh	IMP-1 inh	PLC-beta3 inh
O=C(Nc1ccc(F)c(F)c1)c1cc(S(=O)(=O)N2CCN(c3ccccn3)CC2)ccc1F	-6	1	9	4.6*	8
Cc1cnn(C(=S)NCc2ccc(Cl)cc2)c1	x	-5	13*	-3	9
Cc1cc2ccccc2n2c(SCC(=O)N3CCOCC3)nnc12	-8	8.0*	0	-4	4
Cc1cccc(CC2CC(=O)N(c3nc4ccccc4s3)C2=O)c1 (centres undefined)	-18	1	-2	8.6*	-5
O=C(NCc1cccs1)C1CCCN1C(=O)NC1CCCCC1 (centres undefined)	-5	0	6	-2	2
Cc1nc(-n2[nH]c3c(c2=O)CCCC3)[nH]c(=O)c1Cc1ccccc1	-8	-3	-89	-3	-117
O=C(CCN1C(=O)/C(=C\C=C\c2ccccc2)SC1=S)Nc1ccccc1C(=O)O	4	0	-3	8.1*	-8
CCOC(=O)N1CCN(C(=O)C[C@H]2C[C@@]3(C(=O)OC)C(=C[C@H](C4CCCC4)O[C@@H]3C)N(Cc3cccc4ccccc34)C2=O)CC1	x	x	4	x	1
COc1cccc(OC)c1C(=O)Nc1sc2c(c1C(N)=O)CCN(Cc1ccccc1)C2	-10	2	-115	1	-122
O=C1OC(Nc2cc(Br)cc3cccnc23)c2ccccc21 (centres undefined)	5	3	11*	-2	-24
Cc1ccc(C(=O)Cn2ncsc2=N)cc1	-5	-2	-2	25*	-3
Cc1cc(=O)oc2c3c(cc(OCC(=O)N[C@@H](C)C(=O)O)c12)OC(C)(C)CC3	1	8.5*	i	-4	i
CCC[C@H]1[C@@H](OC(=O)NCc2ccc(C(F)(F)F)cc2)CC[C@@]23CCCN2C(=O)CCC[C@@H]13	x	x	2	x	2
CC(C)(C)OC(=O)C[C@H]1C/C=C\C[C@@H](CC(=O)N(CCO)Cc2ccccc2)C(=O)N2CCC[C@H]2COC1=O	-7	x	2	x	2
CC(C)(C)OC(=O)N1CCC(NC(=O)c2nc[nH]c2C(=O)NC2CCN(C(=O)OC(C)(C)C)CC2)CC1	2	x	1	x	-2
O=C(CSc1nnc2ccc3ccccc3n12)N1CCOCC1	-12	2	-2	-1	-1
CCCC1CCC2(CC1)CCC2OC(=O)Nc1ccc2c(c1)OCO2 (centres undefined)	x	x	-3	x	1
CC(C)(C)C(=O)NC(=C(Cl)Cl)P(=O)(O)O	-9	10*	-1	0	-2
COc1ccc2c(c1)c1ncn(CCN3CCCC3)c(=O)c1n2C	-16	3	-218	-1	-280
O=C(/C=C(\Nc1cc(Cl)c(Cl)c(Cl)c1)c1ccccc1)c1ccccc1	x	x	-2	x	2
c1ccc(-c2nc(NCCCN3CCOCC3)c3ccccc3n2)cc1	-15	10*	-1	1	-1
Clc1ccc2[nH]c3c(NCCCN4CCOCC4)ncnc3c2c1	4	9.9*	-20	2	-24
O=C(NC1(C(F)(F)F)N=C2SCCN2C1=O)c1ccccc1 (centres undefined)	0	1	6	-1	3
CCn1c(SCC(=O)Nc2cc(OC)c(OC)c(OC)c2)nnc1-c1cccs1	3	-2	-3	-3	0
Cn1c(SCC(=O)c2cc3ccccc3o2)nnc1-c1ccccc1	-7	-5	-8	-2	-11
CC(C)CNc1cccc2c1S(=O)(=O)N(Cc1cn(Cc3ccc(C(F)(F)F)cc3)nn1)Cc1ccccc1O2	x	x	-24	x	-27
Cn1c(=O)[nH]c(=O)c2c1nc(NCCCn1ccnc1)n2Cc1ccccc1	4	1	2	-3	2
Fc1ccccc1CSc1nncn1NCc1cccs1	10	-3	-2	4.8*	-1
